This is an account of results in the RNAGym collection of RNA variant scans (doi:10.1126/science.aae0568).

The labels stand for the following.
B1: tRNA (parent)
chain: GUUCCGUUGGCGUAAUGGUAACGCGUCUCCCUCCUAAGGAGAAGACUGCGGGUUCGAGUCCCGUACGGAACG

Fewer inactive variants are shown than the library holds.

The variants in the data set derive from B1. Description: yeast fitness relative to wild type (ratio to wild type); higher = fitter; tRNA-Arg(CCU), competitive growth, 37 C, YPD. The procedure, abridged: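 Variants of the tRNA-Arg(CCU) gene, chemically synthesised with a 3% per-site mutation rate at 69 sites, were placed at the native genomic locus in Saccharomyces cerevisiae. The pooled strains were competed in YPD at 37°C for 24 hours in six parallel replicates. Gene amplicons from the start population and from each end population were read by 100-nucleotide paired-end sequencing. Darwinian fitness relative to wild type came from changes in genotype frequencies; genotypes needed ≥ 100 starting reads, and estimates < 0.5 were set to 0.5.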
For GUUCCGUUGGCGUAAUGGUAACGCGUCUCCCUCCUAAGGCGAAGACUGCCGGUUCGAGUCCCGUACGGAACG, the yeast fitness stood at 0.644. The same measure for GUUCCGUUGGCGUAAUGGUAACGCGUCUCCCUCCUAAGGGGAAGGCUGCGGAUUCGAGUCCCGUACGGAACG: no more than 0.5; for GUUCCGUUGGCGUAAUGGUAACGCGUCUCCCUCCUAAGGGGAAGAUUGCGGGUUCGAGUCCCGUACGGAACG: 0.918; for GUUCCGUUGGCGUAAUGGUAACGCGUCUCCCUCCUAAGGGGAAGAGUGCGGGUUCGAGUCCCGUACGGAACG: 0.998. Take GUUCCGUUGGCGUAAUGGUAACGCGUCUCCCUCCUAAGGCGAAGACUGCGGGUUCGAGUCCUGUACGGAACG: the yeast fitness came to 0.863. Take GUUCCGUUGGCGUAAUGGUAACGCGUCUCCCUCCUAAGGCGAAGACUGCGAGUACGAGUCCCGUACGGAACG: the yeast fitness was no more than 0.5.

As for GUUCCGUUGGCGUAAUGGUAACGCGUCUCCCUCCUAAGGCCAAGACUGCGGGUUCGAGUCCCGUACCGAACG, the yeast fitness was no more than 0.5. The same measure for GUUCCGUUGGCGUAAUGGUAACGCGUCUCCCUCCUAAGGGGAAGACUGCGGGUUCGCGUCCUGUACGGAACG: no more than 0.5; for GUUCCGUUGGCGUAAUGGUAACGCGUCUCCCUCCUAAGGCGAAGACUGCGGGCUCGAGUCCCGUACGGAACG: 0.828; for GUUCCGUUGGCGUAAUGGUAACGCGUCUCCCUCCUAAGGCGAAGACUGCGGGAUCGAGUCCCGUACGGAACG: 0.599. With GUUCCGUUGGCGUAAUGGUAACGCGUCUCCCUCCUAAGGCGAAGACUGCGGGUUCGAGUCACGUAAGGAACG the figure was no more than 0.5; with GUUCCGUUGGCGUAAUGGUAACGCGUCUCCCUCCUAAGGCGAAGACUGCGGGUCCGAGUCCCGUACGGAACG, 0.963; with GUUCCGUUGGCGUAAUGGUAACGCGUCUCCCUCCUAAGGGGAAGACUGCGGGUUCGAGUCCCGUACGGAGCG, 1.09.

Regarding GUUCCGUUGGCGUAAUGGUAACGCGUCUCCCUCCUAAGGGGAAGACUGCGGGUUCGAGUCCCGUACGGAUCG, the yeast fitness worked out at 0.891. With GUUCCGUUGGCGUAAUGGUAACGCGUCUCCCUCCUAAGGCGAAGACUGCGGGUUCGAGUCCCGUACUGAACG the figure was 0.815.

GUUCCGUUGGCGUAAUGGUAACGCGUCUCCCUCCUAAGGCGAAGACUGCGGGUUCGAGUCCCGUACCGAACG: the yeast fitness is 0.907. The same measure for GUUCCGUUGGCGUAAUGGUAACGCGUCUCCCUCCUAAGGCGAAGACAGCGGGUUCGAGUCCCGUACGGAACG: 0.636. With GUUCCGUUGGCGUAAUGGUAACGCGUCUCCCUCCUAAGGCGAAGACUGCGGGUUUGAGUCCCGUACGGAACG the figure was 0.929. The same measure for GUUCCGUUGGCGUAAUGGUAACGCGUCUCCCUCCUAAGGGGAAGACUGCGGGUUCGAGUCUCGGACGGUACG: no more than 0.5; for GUUCCGUUGGCGUAAUGGUAACGCGUCUCCCUCCUAAGGGGAUGACUGCGGGUUGGAGUCCCGUACGGAACG: 0.535. In the case of GUUCCGUUGGCGUAAUGGUAACGCGUCUCCCUCCUAAGGGGAAGACUGCGGGUUCGAGUCCAGUACGGACCG, the yeast fitness was 0.595. The same measure for GUUCCGUUGGCGUAAUGGUAACGCGUCUCCCUCCUAAGGCGAAGACUGCGGGUUCGAGUCCCGUAAGGAACG: 0.755; for GUUCCGUUGGCGUAAUGGUAACGCGUCUCCCUCCUAAGGCGAAGACUGCGGGUUCGAGUCCCGUAGGGAACG: 0.669. The same measure for GUUCCGUUGGCGUAAUGGUAACGCGUCUCCCUCCUAAGGCGAAGACUGCGGGUUCGACUCCCGUACGGAACG: 0.922; for GUUCCGUUGGCGUAAUGGUAACGCGUCUCCCUCCUAAGGGGAAGACUGCGGGUUCGAGUCCGGUACGGAACG: 0.719; for GUUCCGUUGGCGUAAUGGUAACGCGUCUCCCUCCUAAGGCGAAGACUACGGGUUCGAGUCCCGUACGGAACG: 1.02. Consider GUUCCGUUGGCGUAAUGGUAACGCGUCUCCCUCCUAAGGGGAAGGCUGCGGGUUCGAGUCCCGUACGGAACG, for which the yeast fitness was 0.849.

As for GUUCCGUUGGCGUAAUGGUAACGCGUCUCCCUCCUAAGGGGAAGUCUGCGGGUUCGAGUCCCGUACGGAACG, the yeast fitness was 0.786.

Regarding GUUCCGUUGGCGUAAUGGUAACGCGUCUCCCUCCUAAGGGGAAGAAUGCGGGUUCGAGUCCCGUACAGAACG, the yeast fitness stood at 0.563. The same measure for GUUCCGUUGGCGUAAUGGUAACGCGUCUCCCUCCUAAGGCGAAGACUGCGGGUUCGAGUUUCGUACGGAACG: no more than 0.5; for GUUCCGUUGGCGUAAUGGUAACGCGUCUCCCUCCUAAGGGGAAGAGUGCGGGUUCGAGUUCCGUACGGAACG: no more than 0.5; for GUUCCGUUGGCGUAAUGGUAACGCGUCUCCCUCCUAAGGGGCAGACUGCGGGUUCGAGUCCCGUACGGAACG: 0.757. Regarding GUUCCGUUGGCGUAAUGGUAACGCGUCUCCCUCCUAAGGGGUAGACUGCGGGUUCGAGUCCCGUACGGAACG, the yeast fitness worked out at 0.71. The same measure for GUUCCGUUGGCGUAAUGGUAACGCGUCUCCCUCCUAAGGGGAAGACUGCGGGUUCGUGUUCCGUACGGAGCG: 0.624; for GUUCCGUUGGCGUAAUGGUAACGCGUCUCCCUCCUAAGGGGAAGAAUGCGGGUUCGAGUCUCGUACGGAACG: 0.782. With GUUCCGUUGGCGUAAUGGUAACGCGUCUCCCUCCUAAGGGGAAGAAUGCGGGUUCGAGUCCUGUACGGAACG the figure was 0.734; with GUUCCGUUGGCGUAAUGGUAACGCGUCUCCCUCCUAAGGGGAAGACUGUGGGUUCGAGUCCCGUCCGGAACG, 0.941. The same measure for GUUCCGUUGGCGUAAUGGUAACGCGUCUCCCUCCUAAGGCGAAGACUGCGGGUUCGAGUCACGUUCGGAACG: 0.625. For the variant GUUCCGUUGGCGUAAUGGUAACGCGUCUCCCUCCUAAGGCGAAGACUGCGGCUUCGAGUCCCGUACGGAACG, the yeast fitness stood at 0.685.

Consider GUUCCGUUGGCGUAAUGGUAACGCGUCUCCCUCCUAAGGCGAAGACUGCAGGUUCGAGUCCUGUACGGAACG, for which the yeast fitness was 0.543.

Consider GUUCCGUUGGCGUAAUGGUAACGCGUCUCCCUCCUAAGGGGAGCACUGCGGGUUCGAGUCCCGUACGGAACG, for which the yeast fitness is no more than 0.5. On to GUUCCGUUGGCGUAAUGGUAACGCGUCUCCCUCCUAAGGGGAAGACUGCGGGUUUGAGUCCCGUCCGGAACG, for which the yeast fitness worked out at 0.525. The same measure for GUUCCGUUGGCGUAAUGGUAACGCGUCUCCCUCCUAAGGCGAAGACUGCGGGUUCGAGUCCGAUACGGAACG: no more than 0.5; for GUUCCGUUGGCGUAAUGGUAACGCGUCUCCCUCCUAAGGCGAAGACUGCGGGUUUGAGUGCAGUACGGAACG: 0.546.

In the case of GUUCCGUUGGCGUAAUGGUAACGCGUCUCCCUCCUAAGGGGAGGACUGCGGGUUCGAGUCCGGUACGGAACG, the yeast fitness is no more than 0.5. The same measure for GUUCCGUUGGCGUAAUGGUAACGCGUCUCCCUCCUAAGGGGAAGACUGCGGGUUCGAGUCCUGUACGGCACG: 0.725; for GUUCCGUUGGCGUAAUGGUAACGCGUCUCCCUCCUAAGGGGAAGCCUGGGGGUUCGAGUCCCGUACCGUACG: no more than 0.5; for GUUCCGUUGGCGUAAUGGUAACGCGUCUCCCUCCUAAGGGGAAGACUGCGGGUUCGAGUCCCGUAAGGAACG: 0.694. With GUUCCGUUGGCGUAAUGGUAACGCGUCUCCCUCCUAAGGCGAAGACUGCGGGUUCGAGUUCCGUACAGAACG the figure was no more than 0.5; with GUUCCGUUGGCGUAAUGGUAACGCGUCUCCCUCCUAAGGGGAAAACUGCGGGUUCGAGUCCCGUACGGAACG, 0.717; with GUUCCGUUGGCGUAAUGGUAACGCGUCUCCCUCCUAAGGCGAAGACUGCGAGUUCGAGUCCCAUACGGCACG, no more than 0.5. The same measure for GUUCCGUUGGCGUAAUGGUAACGCGUCUCCCUCCUAAGGGGAAGACUGCGGGUUGGAGUCCCGUACGGAACG: 0.621; for GUUCCGUUGGCGUAAUGGUAACGCGUCUCCCUCCUAAGGGGAAGACUGCGGGUUAGAGUCCCGUACGGAACG: 0.626. On to GUUCCGUUGGCGUAAUGGUAACGCGUCUCCCUCCUAAGGGGAAGACUGGGGGCUCGCGUCCCGUACGGUACG, for which the yeast fitness was no more than 0.5. The same measure for GUUCCGUUGGCGUAAUGGUAACGCGUCUCCCUCCUAAGGCGAAGACUGCGGGUUCGAGUGCGGUACGGAACG: no more than 0.5; for GUUCCGUUGGCGUAAUGGUAACGCGUCUCCCUCCUAAGGCGAAGACUGCGGGUUCGAGUCCCAUACGGAACG: 0.815. The same measure for GUUCCGUUGGCGUAAUGGUAACGCGUCUCCCUCCUAAGGGGAAGACUGCGGGUUCGAGUCCCGUACGGCACG: 0.861; for GUUCCGUUGGCGUAAUGGUAACGCGUCUCCCUCCUAAGGGGAAGACUGCGGGUUCGAGUCGCGCACGGAACG: no more than 0.5. With GUUCCGUUGGCGUAAUGGUAACGCGUCUCCCUCCUAAGGCGAAGACUGCGGGUUCGAGUCCUGCACGGAACG the figure was 0.534; with GUUCCGUUGGCGUAAUGGUAACGCGUCUCCCUCCUAAGGGGAAGACUGUGGGUUCGAGUCCCGUACAGAACG, no more than 0.5. As for GUUCCGUUGGCGUAAUGGUAACGCGUCUCCCUCCUAAGGCGAAGACUGCGGGUUCCAGUCCCGUAGGGAACG, the yeast fitness was no more than 0.5. With GUUCCGUUGGCGUAAUGGUAACGCGUCUCCCUCCUAAGGCGAACACUGCGGGUUGGAGUCCCGUACGGAACG the figure was no more than 0.5; with GUUCCGUUGGCGUAAUGGUAACGCGUCUCCCUCCUAAGGGGAGCACUGCGGGUUCGAGUCCCGUAUGGAACG, no more than 0.5. The same measure for GUUCCGUUGGCGUAAUGGUAACGCGUCUCCCUCCUAAGGGGAAGGCUGCGGGAUCGAGUCCCGUACGGAACG: no more than 0.5; for GUUCCGUUGGCGUAAUGGUAACGCGUCUCCCUCCUAAGGGGAAGUCUGCGGGUUCAAGUCCCGUACGGAACG: 0.601. The same measure for GUUCCGUUGGCGUAAUGGUAACGCGUCUCCCUCCUAAGGGAAAGACUGCGGGUUCGAGUCCCGUACGGAACG: 0.825. Consider GUUCCGUUGGCGUAAUGGUAACGCGUCUCCCUCCUAAGGGGAAGACUGCGGGUUCGAGUGCCCUACGGAACG, for which the yeast fitness is no more than 0.5.

In the case of GUUCCGUUGGCGUAAUGGUAACGCGUCUCCCUCCUAAGGCGAAGACUGCGGGUUCGAGUCCCGUACUCAACG, the yeast fitness is 0.585.

Consider GUUCCGUUGGCGUAAUGGUAACGCGUCUCCCUCCUAAGGCCAAGACUGCGGGUUCGAGUCCCGUACGGAACG, for which the yeast fitness amounted to 0.56.

Turning to GUUCCGUUGGCGUAAUGGUAACGCGUCUCCCUCCUAAGGCAAAGACUGCGGGUUCGAGUCCCGUACGGAACG, the yeast fitness stood at 0.978. With GUUCCGUUGGCGUAAUGGUAACGCGUCUCCCUCCUAAGGGGAAAUCUGUGGGUUCGAGUCCCGUACGGAACG the figure was no more than 0.5; with GUUCCGUUGGCGUAAUGGUAACGCGUCUCCCUCCUAAGGGGUAGACUGAGGGUUCGAGUCCCGUACGGAACG, no more than 0.5; with GUUCCGUUGGCGUAAUGGUAACGCGUCUCCCUCCUAAGGGGAAGAAUGCGGGUUCGAGUCCCGUACGCAACG, 0.633.

Take GUUCCGUUGGCGUAAUGGUAACGCGUCUCCCUCCUAAGGCGAAGACUGCGGGUUCAACUCCCGUACGGAACG: the yeast fitness was 0.598.

For the variant GUUCCGUUGGCGUAAUGGUAACGCGUCUCCCUCCUAAGGGGAAGACUGCGGGUUCGGGUCCCGUACGGAACG, the yeast fitness amounted to 0.969.
